Laboratory results taken from ChEMBL document CHEMBL3817843, “Understanding Oxadiazolothiazinone Biological Properties: Negative Inotropic Activity versus Cytochrome P450-Mediated Metabolism” (J Med Chem, 2016).

How the values were obtained:
Left cardiac atrium [1] = assay: Negative inotropic activity in potassium depolarized guinea pig left atrium assessed as reduction in developed tension at 10^-5 M after 30 mins; assay type: functional, Cavia porcellus; design: scale not given: the % may be the effect or the level left
Left cardiac atrium [2] = assay: Negative inotropic activity in potassium depolarized guinea pig left atrium assessed as reduction in developed tension after 30 mins; assay type: functional; details: Cavia porcellus, 0.5 h
In short: (§1)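 Guinea pig left atria electrically driven at 1 Hz. EC50 taken from log concentration−response curves by Litchfield and Wilcoxon probit analysis, n = 6−7. Not calculated when the maximum effect was below 50%.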

Right cardiac atrium [3] = assay: Negative chronotropic activity in potassium depolarized guinea pig right atrium assessed as reduction in atrial rate at 50 uM after 30 mins; assay type: functional, Cavia porcellus; design: scale not given: the % may be the effect or the level left
Aorta [4] = assay: Vasorelaxant activity in potassium depolarized guinea pig aorta assessed as inhibition of calcium-induced contraction at 10^-4 M after 30 mins; assay type: functional, Cavia porcellus; design: scale not given: the % may be the effect or the level left
In short: (§2)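 Guinea pig aortic strips depolarized with K+ (80 mM). Calcium-induced contraction measured; inhibition expressed as percent change from control, n = 3−5.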

Cytochrome P450 2C19 = Cytochrome P450 2C19 (Homo sapiens, UniProt P33261); assay: Inhibition of CYP2C19 in human liver microsomes using (S)-mephenytoin as substrate after 40 mins by LC-MS analysis
Cytochrome P450 2D6 = Cytochrome P450 2D6 (Homo sapiens, UniProt P10635); assay: Inhibition of CYP2D6 in human liver microsomes using dextromethorphan as substrate after 10 mins by LC-MS analysis
Liver microsome = assay: Stability in human liver microsomes at 1 uM after 2 to 60 mins by LC-MS analysis in absence of NADPH
Cytochrome P450 1A2 = molecular target: T1, Cytochrome P450 1A2 (Homo sapiens, UniProt P05177); assay: Inhibition of CYP1A2 in human liver microsomes using phenacetin as substrate after 30 mins by LC-MS analysis
T1 sequence (P05177 whole entry): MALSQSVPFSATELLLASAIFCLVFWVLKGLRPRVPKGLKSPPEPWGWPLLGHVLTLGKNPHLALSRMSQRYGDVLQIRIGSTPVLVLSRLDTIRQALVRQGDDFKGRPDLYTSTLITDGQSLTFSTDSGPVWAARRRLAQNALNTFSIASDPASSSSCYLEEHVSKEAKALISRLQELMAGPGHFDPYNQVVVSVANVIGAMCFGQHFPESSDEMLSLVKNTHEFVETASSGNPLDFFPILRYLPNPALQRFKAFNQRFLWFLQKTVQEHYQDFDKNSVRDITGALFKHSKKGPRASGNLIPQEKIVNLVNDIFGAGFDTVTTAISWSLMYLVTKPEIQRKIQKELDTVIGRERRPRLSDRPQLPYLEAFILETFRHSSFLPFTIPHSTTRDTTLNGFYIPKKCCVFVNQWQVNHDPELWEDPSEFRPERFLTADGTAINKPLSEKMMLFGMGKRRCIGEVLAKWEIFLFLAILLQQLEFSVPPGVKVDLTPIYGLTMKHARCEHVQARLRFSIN

Cytochrome P450 2C9 = Cytochrome P450 2C9 (Homo sapiens, UniProt P11712); assay: Inhibition of CYP2C9 in human liver microsomes using tolbutamide as substrate after 20 mins by LC-MS analysis
Cytochrome P450 3A4 [5] = molecular target: T2, Cytochrome P450 3A4 (Homo sapiens, UniProt P08684); assay: Inhibition of CYP3A4 in human liver microsomes using testosterone as substrate after 5 mins by LC-MS analysis
Left cardiac atrium [6] = assay: Negative inotropic activity in potassium depolarized guinea pig left atrium assessed as reduction in developed tension; assay type: functional; details: Cavia porcellus; in short: as §1
Left cardiac atrium [7] = assay: Negative inotropic activity in potassium depolarized guinea pig left atrium assessed as reduction in developed tension at 10^-5 M; assay type: functional, Cavia porcellus; design: scale not given: the % may be the effect or the level left
Aorta [8] = assay: Vasorelaxant activity in potassium depolarized guinea pig aorta assessed as inhibition of calcium-induced contraction at 10^-6 M; assay type: functional, Cavia porcellus; design: scale not given: the % may be the effect or the level left
In short: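 Guinea pig aortic strips depolarized with 80 mM K+, then contracted by calcium addition. The read-out is percent inhibition of the calcium-induced contraction, expressed as percent change from control, with n = 3–5.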

Left cardiac atrium [9] = assay: Negative inotropic activity in potassium depolarized guinea pig left atrium assessed as reduction in developed tension at 50 uM after 30 mins; assay type: functional, Cavia porcellus; design: scale not given: the % may be the effect or the level left
Aorta [10] = assay: Vasorelaxant activity in potassium depolarized guinea pig aorta assessed as inhibition of calcium-induced contraction at 50 uM after 30 mins; assay type: functional, Cavia porcellus; design: scale not given: the % may be the effect or the level left; in short: as §2
Cytochrome P450 3A4 [11] = molecular target: T2, Cytochrome P450 3A4; assay: Inhibition of CYP3A4 in human liver microsomes using midazolam as substrate after 4 mins by LC-MS analysis
[12] = Half life in human liver microsomes assessed as CYP-mediated compound degradation at 1 uM by LC-MS analysis
in vitro = details: human, liver microsomes
Left cardiac atrium [13] = assay: Negative inotropic activity in potassium depolarized guinea pig left atrium assessed as reduction in developed tension at 10^-4 M after 30 mins; assay type: functional, Cavia porcellus; design: scale not given: the % may be the effect or the level left
Right cardiac atrium [14] = assay: Negative chronotropic activity in potassium depolarized guinea pig right atrium assessed as reduction in atrial rate at 10^-4 M after 30 mins; assay type: functional, Cavia porcellus; design: scale not given: the % may be the effect or the level left
[15] = Relaxant activity in potassium depolarized guinea pig ileum longitudinal smooth muscle assessed as inhibition of calcium-induced contraction at 10^-4 M after 30 mins; assay type: functional, Cavia porcellus; design: scale not given: the % may be the effect or the level left
[16] = Relaxant activity in potassium depolarized guinea pig ileum longitudinal smooth muscle assessed as inhibition of calcium-induced contraction after 30 mins; assay type: functional, tissue-based; details: Cavia porcellus, 0.5 h
Right cardiac atrium [17] = assay: Negative chronotropic activity in potassium depolarized guinea pig right atrium assessed as reduction in atrial rate at 10^-6 M after 30 mins; assay type: functional, Cavia porcellus; design: scale not given: the % may be the effect or the level left
[18] = Relaxant activity in potassium depolarized guinea pig ileum longitudinal smooth muscle assessed as inhibition of calcium-induced contraction at 50 uM after 30 mins; assay type: functional, Cavia porcellus; design: scale not given: the % may be the effect or the level left
Aorta [19] = assay: Vasorelaxant activity in potassium depolarized guinea pig aorta assessed as inhibition of calcium-induced contraction at 10^-4 M; assay type: functional, Cavia porcellus; design: scale not given: the % may be the effect or the level left; in short: as §2
Right cardiac atrium [20] = assay: Negative chronotropic activity in potassium depolarized guinea pig right atrium assessed as reduction in atrial rate after 30 mins; assay type: functional; details: Cavia porcellus, 0.5 h
[21] = Relaxant activity in potassium depolarized guinea pig ileum longitudinal smooth muscle assessed as inhibition of calcium-induced contraction at 5 uM after 30 mins; assay type: functional, Cavia porcellus; design: scale not given: the % may be the effect or the level left

T2 sequence (P08684 whole entry): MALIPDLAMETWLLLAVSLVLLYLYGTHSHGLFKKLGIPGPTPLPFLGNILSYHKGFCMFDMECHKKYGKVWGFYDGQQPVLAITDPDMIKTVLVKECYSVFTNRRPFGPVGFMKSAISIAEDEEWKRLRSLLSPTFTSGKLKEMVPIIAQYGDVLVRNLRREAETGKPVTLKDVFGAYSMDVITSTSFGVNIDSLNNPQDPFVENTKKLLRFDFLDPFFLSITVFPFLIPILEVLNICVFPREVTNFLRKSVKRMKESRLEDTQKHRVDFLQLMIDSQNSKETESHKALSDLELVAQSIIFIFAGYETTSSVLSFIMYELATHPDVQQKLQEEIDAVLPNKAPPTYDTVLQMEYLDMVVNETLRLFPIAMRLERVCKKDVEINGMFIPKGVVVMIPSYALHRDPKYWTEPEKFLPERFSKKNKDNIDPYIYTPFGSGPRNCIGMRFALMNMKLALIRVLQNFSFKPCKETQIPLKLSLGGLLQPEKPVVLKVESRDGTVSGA
Cytochrome P450 2C9, sequence (P11712 whole entry): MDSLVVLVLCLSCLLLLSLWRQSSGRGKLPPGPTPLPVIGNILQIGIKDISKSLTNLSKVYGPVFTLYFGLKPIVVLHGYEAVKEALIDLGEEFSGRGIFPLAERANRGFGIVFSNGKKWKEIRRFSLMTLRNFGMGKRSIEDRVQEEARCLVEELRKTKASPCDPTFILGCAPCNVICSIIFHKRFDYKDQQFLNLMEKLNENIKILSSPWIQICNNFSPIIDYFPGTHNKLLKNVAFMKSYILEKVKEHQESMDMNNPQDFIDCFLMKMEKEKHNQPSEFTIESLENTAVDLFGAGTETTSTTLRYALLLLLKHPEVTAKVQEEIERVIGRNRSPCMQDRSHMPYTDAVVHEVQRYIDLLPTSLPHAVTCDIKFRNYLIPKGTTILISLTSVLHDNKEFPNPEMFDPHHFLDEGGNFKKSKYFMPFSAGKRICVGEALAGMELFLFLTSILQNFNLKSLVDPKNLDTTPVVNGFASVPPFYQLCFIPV
Cytochrome P450 2D6, sequence (P10635 whole entry): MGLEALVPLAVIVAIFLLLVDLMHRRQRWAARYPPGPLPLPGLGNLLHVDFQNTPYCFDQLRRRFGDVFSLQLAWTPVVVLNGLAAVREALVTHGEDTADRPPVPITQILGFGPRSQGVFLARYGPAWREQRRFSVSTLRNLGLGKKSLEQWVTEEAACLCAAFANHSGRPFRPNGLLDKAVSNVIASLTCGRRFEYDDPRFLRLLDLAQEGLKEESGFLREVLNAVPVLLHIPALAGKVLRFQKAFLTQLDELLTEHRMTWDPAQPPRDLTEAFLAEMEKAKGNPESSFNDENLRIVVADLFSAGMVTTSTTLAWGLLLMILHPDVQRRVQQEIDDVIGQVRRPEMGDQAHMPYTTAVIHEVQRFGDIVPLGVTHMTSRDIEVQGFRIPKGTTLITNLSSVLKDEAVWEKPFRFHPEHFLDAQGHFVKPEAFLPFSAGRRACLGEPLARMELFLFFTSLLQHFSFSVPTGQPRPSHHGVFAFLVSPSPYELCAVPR
Cytochrome P450 2C19, sequence (P33261 whole entry): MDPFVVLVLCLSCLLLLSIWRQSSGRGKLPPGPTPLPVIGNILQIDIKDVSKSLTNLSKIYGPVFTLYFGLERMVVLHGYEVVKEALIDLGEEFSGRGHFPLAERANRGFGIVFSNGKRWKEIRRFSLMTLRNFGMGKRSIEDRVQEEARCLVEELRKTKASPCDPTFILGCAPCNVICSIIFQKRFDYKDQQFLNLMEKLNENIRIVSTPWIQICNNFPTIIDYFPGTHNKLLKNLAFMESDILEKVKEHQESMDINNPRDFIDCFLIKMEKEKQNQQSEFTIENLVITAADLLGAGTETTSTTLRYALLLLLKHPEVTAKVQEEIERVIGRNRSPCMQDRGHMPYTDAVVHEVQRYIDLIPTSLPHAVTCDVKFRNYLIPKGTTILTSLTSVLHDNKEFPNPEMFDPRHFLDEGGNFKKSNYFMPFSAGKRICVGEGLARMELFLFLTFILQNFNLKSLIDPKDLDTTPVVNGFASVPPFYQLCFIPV

SMILES	EC50 (Left cardiac atrium [2]) [µM]	IC50 (Cytochrome P450 2C19) [µM]	IC50 (Cytochrome P450 2D6) [µM]	Stability (Liver microsome)	IC50 (Cytochrome P450 1A2) [µM]	IC50 (Cytochrome P450 2C9) [µM]	IC50 (Cytochrome P450 3A4 [5]) [µM]	IC50 (Cytochrome P450 3A4 [11]) [µM]	Activity (Left cardiac atrium [1]) [%]	Activity (Right cardiac atrium [3]) [%]	Activity (Aorta [4]) [%]	Activity (Left cardiac atrium [9]) [%]	also measured
COC(=O)C1=C(C)NC(C)=C(C(=O)OC)C1c1ccccc1[N+](=O)[O-] [NIFEDIPINE]	–	–	–	–	–	–	–	–	–	–	–	–	EC50 (Left cardiac atrium [6]): 0.26 µM; Activity (Left cardiac atrium [7]): 97%; Activity (Aorta [8]): 82%
O=c1onc2n1C=CSC2(O)c1ccccc1 (stereo not given)	–	–	–	–	–	–	–	–	–	14	–	74	Activity (Aorta [10]): 11%
COc1cccc(C2(OCC3CCCCC3)SC=C(C)n3c2noc3=O)c1 (stereo not given)	0.65	–	–	–	–	–	–	–	–	4	20	83	–
O=c1onc2n1-c1ccccc1SC2(O)c1ccccc1 (stereo not given)	1.29	–	–	–	–	–	–	–	–	10	21	97	–
COc1ccc(C2(O)SC=C(C)n3c2noc3=O)cc1 (stereo not given)	0.52	–	–	–	–	–	–	–	–	12	–	76	Activity (Aorta [10]): 18%
CCOC1(c2ccccc2)SC=C(C)n2c1noc2=O (stereo not given)	0.22	4.8	16.9	Stable	> 20	> 20	19.1	> 20	86	–	32	–	half-life at 1 µM [12]: 20 min; Activity (Right cardiac atrium [17]): 11%; Activity [18]: 89%; IC50 [16]: 11.6 µM; microsomal CLint at 1 µM (in vitro): 86 µL/min/mg
COc1ccc([C@@H]2Sc3ccccc3N(CCN(C)C)C(=O)[C@@H]2OC(C)=O)cc1 [DILTIAZEM]	–	–	–	–	–	–	–	–	78	–	88	–	Activity (Left cardiac atrium [7]): 78%; Activity (Aorta [19]): 88%; Activity (Right cardiac atrium [17]): 94%; EC30 (Right cardiac atrium [20]): 0.07 µM; Activity [21]: 98%; IC50 [16]: 0.11 µM

Now from value to molecule, other results behind:

EC50 (Left cardiac atrium [2]) [µM]	IC50 (Cytochrome P450 2C19) [µM]	IC50 (Cytochrome P450 2D6) [µM]	Stability (Liver microsome)	IC50 (Cytochrome P450 1A2) [µM]	IC50 (Cytochrome P450 2C9) [µM]	IC50 (Cytochrome P450 3A4 [5]) [µM]	IC50 (Cytochrome P450 3A4 [11]) [µM]	SMILES	Activity (Left cardiac atrium [1]) [%]	Activity (Right cardiac atrium [3]) [%]	Activity (Aorta [4]) [%]	Activity (Left cardiac atrium [9]) [%]	also measured
0.21	6.1	> 20	Stable	> 20	19	> 20	–	CCOC1(c2ccccc2)Sc2ccccc2-n2c1noc2=O (stereo not given)	88	7	14	–	–
–	10.8	> 20	Stable	> 20	> 20	> 20	> 20	O=c1onc2n1-c1ccccc1SC2(OCC(F)(F)F)c1ccc(Br)cc1 (stereo not given)	–	–	–	–	–
–	1	7.1	Stable	5	6.6	> 20	> 20	CC1=CSC(OCC(F)(F)F)(c2ccc(Br)cc2)c2noc(=O)n21 (stereo not given)	–	–	–	–	half-life at 1 µM [12]: > 250 min; microsomal CLint at 1 µM (in vitro): < 7 µL/min/mg
0.095	17	> 20	Stable	> 20	> 20	> 20	> 20	COc1ccc(C2(OCC(F)(F)F)Sc3ccccc3-n3c2noc3=O)cc1 (stereo not given)	–	–	6	–	half-life at 1 µM [12]: 23 min; Activity (Left cardiac atrium [13]): 82%; Activity (Right cardiac atrium [14]): 19%; Activity [15]: 66%; IC50 [16]: 10.3 µM; microsomal CLint at 1 µM (in vitro): 76 µL/min/mg
0.32	–	–	–	–	–	–	–	COc1cccc(C2(OCC(F)(F)F)SC=C(C)n3c2noc3=O)c1 (stereo not given)	72	–	40	–	Activity (Right cardiac atrium [14]): 9%; Activity [15]: 95%; IC50 [16]: 12.4 µM
0.23	3.6	> 20	Stable	> 20	11.8	> 20	> 20	CCOC1(c2ccc(OC)cc2)Sc2ccccc2-n2c1noc2=O (stereo not given)	73	–	11	–	half-life at 1 µM [12]: 13 min; Activity (Right cardiac atrium [14]): 19%; microsomal CLint at 1 µM (in vitro): 135 µL/min/mg
0.41	–	–	–	–	–	–	–	CC(C)OC1(c2ccccc2)Sc2ccccc2-n2c1noc2=O (stereo not given)	–	–	7	69	Activity (Right cardiac atrium [14]): 13%
